According to ChEMBL document CHEMBL2040734, “Benzothiazoles: search for anticancer agents” (2012):

Key:
Assay type in all cases: functional
[1] = tested on: CAKI-1; test: Cytotoxicity against human Caki1 cells assessed as cell growth at 100 uM after 48 hrs by sulforhodamine B assay; conditions: CAKI-1, 48 h, read-out: Activity
Method in brief: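 NCI-60 five-dose screen. Cells were grown in RPMI 1640 with 5% FBS and 2 mM L-glutamine and preincubated 24 h. Compound (DMSO stock) was tested at 0.01, 0.1, 1, 10 and 100 µM for 48 h at 37 °C. Cells were fixed in situ with cold TCA (final 10%) and stained with 0.4% SRB. A515 was read, and percent growth was calculated against time-zero and control plates.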

[2] = tested on: MCF7; test: Cytotoxicity against human MCF7 cells assessed as cell growth at 100 uM after 48 hrs by sulforhodamine B assay; conditions: MCF7, 48 h, read-out: Activity
[3] = tested on: COLO 205; test: Cytotoxicity against human COLO205 cells assessed as cell growth at 10 '-5 M after 48 hrs by sulforhodamine B assay; conditions: COLO 205, 48 h, read-out: Activity
Method in brief: (§1)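 Primary NCI-60 single-dose screen at 10 µM. Cells were grown in RPMI 1640 with 5% FBS and 2 mM L-glutamine and plated 24 h before drug addition. Compound was solubilized in DMSO, then exposed for 48 h at 37 °C under 5% CO2. Cells were TCA-fixed and stained with SRB, and absorbance was read at 515 nm. Growth was expressed relative to time-zero and untreated controls.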

[4] = tested on: OVCAR-3; test: Cytotoxicity against human OVCAR3 cells assessed as cell growth at 10 '-5 M after 48 hrs by sulforhodamine B assay; conditions: OVCAR-3, 48 h, read-out: Activity
[5] = tested on: OVCAR-5; test: Cytotoxicity against human OVCAR5 cells assessed as cell growth at 0.1 uM after 48 hrs by sulforhodamine B assay; conditions: OVCAR-5, 48 h, read-out: Activity
[6] = tested on: M14; test: Cytotoxicity against human M14 cells assessed as cell growth at 1 uM after 48 hrs by sulforhodamine B assay; conditions: M14, 48 h, read-out: Activity
[7] = tested on: SK-MEL-28; test: Cytotoxicity against human SK-MEL-28 cells assessed as cell growth at 1 uM after 48 hrs by sulforhodamine B assay; conditions: SK-MEL-28, 48 h, read-out: Activity
[8] = tested on: RXF 393; test: Cytotoxicity against human RXF393 cells assessed as cell growth at 0.01 uM after 48 hrs by sulforhodamine B assay; conditions: RXF 393, 48 h, read-out: Activity
[9] = tested on: HT-29; test: Cytotoxicity against human HT-29 cells assessed as cell growth at 10 '-5 M after 48 hrs by sulforhodamine B assay; conditions: HT-29, 48 h, read-out: Activity
Method in brief: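 Primary one-dose screen across the NCI 60-line panel at 10 µM. Cells were grown in RPMI 1640 with 5% FBS and 2 mM L-glutamine and held 24 h before drug. Drug was diluted from a DMSO concentrate. Exposure was 48 h at 37 °C, 5% CO2. Cells were fixed with TCA and stained with SRB, with absorbance read at 515 nm. Percent growth was calculated against time-zero and untreated control.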

[10] = tested on: SNB-75; test: Cytotoxicity against human SNB75 cells assessed as cell growth at 1 uM after 48 hrs by sulforhodamine B assay; conditions: SNB-75, 48 h, read-out: Activity
[11] = tested on: 786-0; test: Cytotoxicity against human 786-0 cells assessed as cell growth at 10 '-5 M after 48 hrs by sulforhodamine B assay; conditions: 786-0, 48 h, read-out: Activity; method in brief: as §1
[12] = tested on: IGROV-1; test: Growth inhibition of human IGROV1 cells after 48 hrs by sulforhodamine B assay; conditions: IGROV-1, 48 h
Method in brief: (§2)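 Adherent NCI-60 lines were grown in RPMI 1640 with 5% FBS and 2 mM L-glutamine, plated at 5000–40,000 cells/well and preincubated 24 h. They were then exposed to five concentrations (0.01–100 µM, from a DMSO stock) for 48 h at 37 °C, 5% CO2. Cells were fixed with cold TCA (10% final, 60 min, 4 °C) and stained with 0.4% SRB. Dye was solubilized in 10 mM Tris base and A515 read. GI50 was derived from time-zero, control and treated absorbances.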

[13] = tested on: LOX IMVI; test: Cytotoxicity against human LOXIMVI cells assessed as cell growth at 1 uM after 48 hrs by sulforhodamine B assay; conditions: read-out: Activity
[14] = tested on: HCT-116; test: Cytotoxicity against human HCT116 cells assessed as cell growth at 1 uM after 48 hrs by sulforhodamine B assay; conditions: HCT-116, 48 h, read-out: Activity
Method in brief: (§3)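 Five-dose NCI panel run at 0.01, 0.1, 1, 10 and 100 µM. Cells were in RPMI 1640 with 5% FBS and 2 mM L-glutamine, seeded at 5000–40,000 cells/well and pre-incubated 24 h. Drug was diluted from a DMSO stock into medium with 50 µg/ml gentamicin. Exposure was 48 h at 37 °C, 5% CO2. Cells were fixed with cold TCA and stained with 0.4% SRB, read at 515 nm. Percent growth came from time-zero, control and test absorbances.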

[15] = tested on: CCRF-CEM; test: Growth inhibition of human CCRF-CEM cells after 48 hrs by sulforhodamine B assay
Method in brief: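 Cells were in RPMI 1640 with 5% FBS and pre-incubated 24 h. Read-out was TCA fixation, SRB staining and absorbance at 515 nm. GI50 was the concentration where [(Ti−Tz)/(C−Tz)]×100 = 50, taken from log concentration vs % growth curves. It is given as ">" the top concentration when not reached.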

[16] = tested on: HCT-15; test: Cytotoxicity against human HCT15 cells assessed as cell growth at 0.1 uM after 48 hrs by sulforhodamine B assay; conditions: HCT-15, 48 h, read-out: Activity; method in brief: as §3
[17] = tested on: OVCAR-8; test: Cytotoxicity against human OVCAR8 cells assessed as cell growth at 0.1 uM after 48 hrs by sulforhodamine B assay; conditions: OVCAR-8, 48 h, read-out: Activity
[18] = tested on: MDA-MB-231; test: Cytotoxicity against human MDA-MB-231 cells assessed as cell growth at 10 '-5 M after 48 hrs by sulforhodamine B assay; conditions: MDA-MB-231, 48 h, read-out: Activity
[19] = tested on: IGROV-1; test: Cytotoxicity against human IGROV1 cells assessed as cell growth at 100 uM after 48 hrs by sulforhodamine B assay; conditions: IGROV-1, 48 h, read-out: Activity
[20] = Growth inhibition of human Hs 578T cells after 48 hrs by sulforhodamine B assay; conditions: for CC50: read-out: LC50 (the source's name); method in brief: as §2
[21] = tested on: PC-3; test: Cytotoxicity against human PC3 cells assessed as cell growth at 10 '-5 M after 48 hrs by sulforhodamine B assay; conditions: PC-3, 48 h, read-out: Activity
[22] = tested on: OVCAR-5; test: Cytotoxicity against human OVCAR5 cells assessed as cell growth at 1 uM after 48 hrs by sulforhodamine B assay; conditions: OVCAR-5, 48 h, read-out: Activity
[23] = tested on: OVCAR-5; test: Cytotoxicity against human OVCAR5 cells assessed as cell growth at 100 uM after 48 hrs by sulforhodamine B assay; conditions: OVCAR-5, 48 h, read-out: Activity
[24] = tested on: MCF7; test: Growth inhibition of human MCF7 cells after 48 hrs by sulforhodamine B assay; conditions: MCF7, 48 h; for CC50: read-out: LC50 (the source's name); method in brief: as §2

Structure (SMILES) | growth at 100 µM [1] | growth at 100 µM [2] | growth at 10 µM [3] | growth at 10 µM [4] | growth at 0.1 µM [5] | growth at 1 µM [6] | growth at 1 µM [7] | growth at 0.01 µM [8] | growth at 10 µM [9] | growth at 1 µM [10] | growth at 10 µM [11] | GI50 [12] | LC50 (50% net cell kill) [12] | TGI [12] | growth at 1 µM [13] | growth at 1 µM [14] | GI50 [15] | LC50 [15] | TGI [15] | growth at 0.1 µM [16] | other results
Cc1ccc2nc(Nc3c(C)cccc3C)sc2c1 | 42% | 46% | 32.2% | 18.7% | 106% | 58% | 66% | 94% | 9.15% | 52% | 57.8% | 4160 nM | > 100 µM | > 100 µM | 62% | 66% | > 100000 nM | > 100 µM | > 100 µM | 98% | growth at 0.1 µM [17]: 105%; growth at 10 µM [18]: 47%; growth at 100 µM [19]: 33%; GI50 [20]: 3840 nM; TGI [20]: > 100 µM; CC50 [20]: > 100 µM; growth at 10 µM [21]: 40.4%; growth at 1 µM [22]: 79%; growth at 100 µM [23]: 78%; GI50 [24]: 1200 nM; TGI [24]: > 100000 nM; CC50 [24]: > 100 µM
Clc1cccc(Cl)c1Nc1nc2cccc(Cl)c2s1 | -75% | -55% | -90% | -61.4% | 92% | 73% | 77% | 94% | -67.6% | 46% | -59.7% | 1120 nM | 8.96 µM | 3.17 µM | 55% | 51% | 1320 nM | > 100 µM | 4.43 µM | 99% | growth at 0.1 µM [17]: 101%; growth at 10 µM [18]: -66.8%; growth at 100 µM [19]: -55%; GI50 [20]: 938 nM; TGI [20]: 3.49 µM; CC50 [20]: > 100 µM; growth at 10 µM [21]: 4.1%; growth at 1 µM [22]: 79%; growth at 100 µM [23]: -96%; GI50 [24]: 811 nM; TGI [24]: 2240 nM; CC50 [24]: 5.37 µM
